The text below walks through data of PubChem BioAssay AID720543 (The Scripps Research Institute Molecular Screening Center, 2013).

Screen size: about 370,000 compounds; about 2,000 (0.54%) were called active. For the sample, actives were picked, then their nearest neighbours and some compounds at random. Values without a mark were called inactive.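 How the source made its calls: active means inhibition exceeding the mean over every tested compound plus 3 SD (cut at about 30% in these data); inactive means the rest.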

(Lyso)-N-acylphosphatidylethanolamine lipase (Mus musculus), sequence (Q8VD66 whole entry, looked up): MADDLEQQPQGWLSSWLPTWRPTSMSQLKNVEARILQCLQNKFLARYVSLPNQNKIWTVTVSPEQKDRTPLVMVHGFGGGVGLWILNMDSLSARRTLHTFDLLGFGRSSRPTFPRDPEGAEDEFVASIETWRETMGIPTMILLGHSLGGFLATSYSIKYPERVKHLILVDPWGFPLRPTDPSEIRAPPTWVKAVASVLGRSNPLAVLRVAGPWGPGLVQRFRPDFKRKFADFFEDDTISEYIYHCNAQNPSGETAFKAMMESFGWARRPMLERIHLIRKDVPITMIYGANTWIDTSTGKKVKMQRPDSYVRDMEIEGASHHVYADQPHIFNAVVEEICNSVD

The target in this assay is (Lyso)-N-acylphosphatidylethanolamine lipase (Mus musculus) (UniProt Q8VD66). Put plainly: mouse ABHD4 hydrolase activity blockers – biochemical, fluorescence polarization, primary screen (AID 720543).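 Further: 0% = plate median of compound wells and 100% = S159A mutant with DMSO.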 The settings on record: purified mABHD4, FP-Rh probe fluorescence polarization; at 8.92 µM; hits give high values. The method in brief:
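Test system: mABHD4 protein | Buffer or medium: HEPES pH 7.0 buffer, 150 mM NaCl, 0.01% Pluronic F-127 | Probe or stimulus: FP-Rh fluorescent activity-based probe, added after compound pre-incubation | Timing: Pre-incubation 45 min, probe exposure 60 min, at 25 °C | Technique: Fluorescence polarization, excitation 525 nm, emission 598 nm, BODIPY TMR filters | Repeats: Single well per compound (singlicate)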
In general terms: In fluorescence polarisation assays a small probe gives low polarisation when free and higher when bound to something large.
`Oc1ccc2ccccc2c1N=Nc1nccs1`: the inhibition (as a rule, the relative decrease from the control value, in per cent) is 61.8% (active).

Take `COC(=O)[C@]12C[C@H](CC(=O)NCCc3ccccc3OC)C(=O)N(Cc3ccco3)C1=C[C@H](C(C)C)O[C@@H]2C1CC1`: the inhibition is -4.62%. In the case of `Cc1ccc2c(C)c(C(=O)N(C)CCC3CCCCO3)oc2c1C` (stereo not drawn), the inhibition is 2.89%. For the molecule `CC1=C(C/C=C(\C)CCCC(C)CCCC(C)CCCC(C)C)C(=O)c2ccccc2C1=O` (stereo not drawn), the inhibition is -0.54%. For `CCCC1CCC2(CCCN2CCOC(=O)NCc2ccccc2)CC1` (stereo not drawn), the inhibition is -7.41%.

As to `O=S1(=O)c2ccc(Br)cc2-n2nncc2CN1Cc1cccc(Cl)c1`, the inhibition is -5.52%.

On to `CCOC(=O)C1=C(C)N=C2c3ccccc3C(=O)C2C1c1ccc(Br)cc1` (stereo not drawn), for which the inhibition was 46.9% (active). Regarding `CCCNC(=O)CN(Cc1ccccc1F)S(=O)(=O)c1ccc(C)cc1`, the inhibition was -5.78%.

As to `COc1ccc(Br)cc1/C=N/Nc1ccc(S(=O)(=O)Nc2ccccc2C(=O)O)cc1[N+](=O)[O-]`, the inhibition is 38.4% (active). In the case of `Nc1[nH]c(C(=O)c2ccccc2)c(-c2ccncc2)c1C(=O)NCc1cccc2ccccc12`, the inhibition is -0.51%. For the molecule `COCCOC(=O)c1sc(=S)n(CCOC)c1N`, the inhibition was 52.1% (active). As for `Cc1cc2nc(-c3ccco3)c(Cc3cccc(F)c3)n2c(C)c1Br`, the inhibition is 10.5%. Take `COc1ccc(Br)cc1/C=N/Nc1ccc(Cl)c(C(=O)O)c1`: the inhibition was 40.3% (active). Turning to `CN1CCN(C(=O)C(=O)c2cn(CC(=O)N3CCCC3)c3ccccc23)CC1`, the inhibition is 8.39%. For `Cc1cccc(N2CCN(C(=O)c3ccccc3NC(=O)C3CCCCC3C(=O)O)CC2)c1` (stereo not drawn), the inhibition is 2.26%. With `O=C(COc1ccc(-c2ccccc2)cc1)NN=C1CCCC1` the figure was 0.58%; with `Cc1ccc(S(=O)(=O)N2CCCC2C(=O)NCc2ccco2)cc1` (stereo not drawn), 5.4%; with `CCCCCCCCNS(=O)(=O)/C=C/c1cc(C)ccc1CNC(=O)OC(C)(C)C`, -4.09%. The result for `Cc1cc2ccccc2n1CCNC(=O)COc1ccc2ccccc2c1` reads 40.9% (active); that for `C/C=C/C(=O)OCc1csc(CC(=O)Nc2ccccc2C)n1`, -5.94%. With `COCCCN(C(=O)CSCc1ccc(C)cc1)c1c(N)n(Cc2ccccc2)c(=O)[nH]c1=O` the figure was 2.08%; with `O=C1NC(Nc2nc3ccccc3s2)(C(F)(F)F)C(=O)N1C1CCCCC1` (stereo not drawn), -23%. Regarding `O=C(c1ncn2c1c(=O)[nH]c1ccccc12)N1CCc2ccccc2C1`, the inhibition was -9.48%.
